# Test results as given in PubChem BioAssay.
# Calls of active or inactive are those of the source. Unless noted, no stated cut-off is given here; in the data, active means inhibition above about 30%; inactive means the rest.
# What was measured:
# [1] = SK-BR-3 cell growth inhibitors, pilot screen, 24 h, human (AID 572;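 active means viability at or below 10% of carrier control in both of two separate runs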;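 further: compound exposure lasted between 18 and 24 h rather than exactly 24 h; 100% = carrier-treated control wells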); conditions: SK-BR-3 viability, CellTiter-Glo luminescence, at 10 µM, stronger effect = lower value
# [2] = HUVEC growth inhibition – cell-based, human, primary screen (AID 575;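 active means viability at or below 30% in both replicate assays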;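 further: 100% = median of untreated cell wells with 0.1% DMSO on each plate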); conditions: HUVEC proliferation, CellTiter-Glo luminescence, 72 h; at 10 µM; stronger effect = lower value
# Method in brief: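 Test system: HUVEC primary cells. Quantity: 1250 endothelial cells in each well. Dosing: single-point 10 µM, DMSO 0.1% final. Incubation: 72 h treatment at 37 °C. Measured by: CTG luminescence. Control set: DMSO cell controls and MePR drug controls. Plate: collagen-coated 384-well format.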
# [3] = growth inhibitors of H69AR lung tumor, primary screen, human, duplicate replicates (AID 580;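 active means viability at or under a set limit in both replicates, limit being median viability minus 3 SD, cut at about 48% in these data, passing the limit was not always enough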;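 further: 100% = mean luminescence of untreated wells and 0% = no signal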); conditions: H69AR lung tumor cells viability, ATP luminescence, 72 h; at 10 µM; stronger effect = lower value
# [4] = reversal of MRP1-mediated doxorubicin resistance, pilot screen, H69AR cells, doxorubicin co-treatment (AID 601;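 active means viability loss from added drug above about 55%, and viability with drug at most 40%, in both replicates, limit read from the data, passing the limit was not always enough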); conditions: CellTiter-Glo, 72 h, at 10 µM; for differential viability (reversal): stronger effect = higher value
# [5] = 384-well plate pilot, post-Golgi transport modulator project, inhibition of yeast transport mutant growth (AID 636; in the data active means inhibition above about 31%); conditions: absorbance 615 nm, about 18 h, stronger effect = higher value
# [6] = growth suppression of yeast trafficking mutant, preliminary HTS, modulators of trafficking downstream of Golgi apparatus project, 1536-format plate, OD 615 nm (AID 637); conditions: yeast transport mutant growth, absorbance 615 nm, 18 h; stronger effect = higher value
# [7] = H69AR cells + 2 uM doxorubicin, measured here: viability with 2 uM doxorubicin, stronger effect = lower value
# [8] = H69AR cells, compound alone cytotoxicity
Compound,viability [1],viability [2],viability [3],differential viability (reversal) ([4]; H69AR cells + 2 uM doxorubicin),"viability [4, 7] [%]","viability [4, 8] [%]",inhibition [5],inhibition [6]
Cc1c(C)[n+](=O)c2c(n1[O-])CCCCC2,89% (inactive),93.5% (inactive),96% (inactive),9.67% (inactive),86.3,96,-1.43% (inactive),-2.3% (inactive)
CCCC(=O)Nc1cc(-c2nnc(OC)c3ccccc23)ccc1N1CCOCC1,109% (inactive),84.6% (inactive),94.5% (inactive),-7.97% (inactive),102,94.5,0.96% (inactive),3.71% (inactive)
CC(C)n1c(NCc2c[nH]c3ccccc23)nc2ccccc21,91% (inactive),79.6% (inactive),74.8% (inactive),-3.61% (inactive),78.4,74.8,-9.45% (inactive),-5.16% (inactive)
CCOc1nc(OCC)nc(N2CCC(C)CC2)n1,91% (inactive),108% (inactive),84.9% (inactive),-10.5% (inactive),95.4,84.9,-5% (inactive),31.4% (active)
O=C(NCc1ccccn1)c1cc(-n2cnnc2)ccc1Cl,86% (inactive),88.6% (inactive),101% (inactive),-1.2% (inactive),102,101,-2.73% (inactive),2.79% (inactive)
Cc1cccc(NC(=O)C2CCCN2C(=O)OCC(C)C)c1C (stereo not drawn),96% (inactive),108% (inactive),92% (inactive),8.52% (inactive),83.5,92,-4.86% (inactive),-3.82% (inactive)
CCCCOc1ccc(C(=O)CCN2CCCCC2)cc1,121% (inactive),46% (inactive),66.1% (inactive),24.7% (inactive),41.4,66.1,-2.21% (inactive),6.17% (inactive)
CCSc1nc(N)c(C#N)c(-c2ccccc2Cl)c1C#N,105% (inactive),96.1% (inactive),75.9% (inactive),-3% (inactive),78.9,75.9,0.14% (inactive),0% (inactive)
Cc1c(NC(=O)CCc2ccc(S(=O)(=O)N3CCOCC3)cc2)c(=O)n(-c2ccccc2)n1C,93% (inactive),109% (inactive),100% (inactive),10.3% (inactive),89.8,100,-3.77% (inactive),-8.2% (inactive)
Cc1ccc(CC2SC(=O)NC2=O)cc1Cl (stereo not drawn),107% (inactive),75.8% (inactive),92.7% (inactive),4.26% (inactive),88.4,92.7,3.42% (inactive),-2.26% (inactive)
Cc1cccc(NC(=O)C2CCCN(C(=O)Nc3ccccc3)C2)c1C (stereo not drawn),88% (inactive),102% (inactive),96.2% (inactive),5.37% (inactive),90.8,96.2,-1.04% (inactive),3.11% (inactive)
CCOC(=O)N1CCC(n2c(=S)[nH]c3cc(OC)c(OC)cc3c2=O)CC1,114% (inactive),59.5% (inactive),57.1% (inactive),-2.02% (inactive),59.1,57.1,-4.16% (inactive),-1.27% (inactive)
COC(=O)CCN(C(=O)c1ccc2c(c1)OCO2)c1ccccn1,96% (inactive),93.6% (inactive),98.5% (inactive),7.88% (inactive),90.7,98.5,-8.22% (inactive),0.55% (inactive)
CC1(C)CC(=O)C2=C(C1)N(CC1CCCO1)C(=O)C2(O)C(F)(F)F (stereo not drawn),98% (inactive),97.5% (inactive),101% (inactive),3.08% (inactive),97.7,101,-5.95% (inactive),-6.36% (inactive)
CCCC(=O)n1nc(-c2ccc(OC)cc2)nc1N,101% (inactive),93.6% (inactive),105% (inactive),7% (inactive),98.3,105,-1.56% (inactive),5.74% (inactive)
CCOC(=O)N1CCC(NC(=O)Cc2ccc(-n3c(=O)[nH]c4ccccc4c3=O)cc2)CC1,103% (inactive),97.6% (inactive),96.4% (inactive),7.9% (inactive),88.5,96.4,-5.06% (inactive),0% (inactive)
COC(=O)c1ccccc1NC(=O)c1cnc2sccn2c1=O,110% (inactive),87.9% (inactive),104% (inactive),8.43% (inactive),95.5,104,-3.6% (inactive),-0.91% (inactive)
COc1ccc(-c2nc(C)sc2CC(=O)O)cc1,100% (inactive),103% (inactive),95.8% (inactive),2.46% (inactive),93.3,95.8,-2.21% (inactive),1.31% (inactive)

Compound,viability [1],viability [2],viability [3],differential viability (reversal) ([4]; H69AR cells + 2 uM doxorubicin),"viability [4, 7] [%]","viability [4, 8] [%]",inhibition [5],inhibition [6]
O=C(CSc1ccccc1C(=O)NCCCN1CCCC1=O)NCc1ccco1,108% (inactive),102% (inactive),82.3% (inactive),2.32% (inactive),80,82.3,-3.6% (inactive),6% (inactive)
Nc1ccc(S(=O)(=O)c2cccc(N)c2)cc1,62% (inactive),100% (inactive),96.2% (inactive),11.8% (inactive),84.4,96.2,-9.18% (inactive),1.64% (inactive)
O=C(CCn1c(=O)oc2ccccc21)N1CCN(c2ccccc2Cl)CC1,72% (inactive),54.2% (inactive),11.2% (active),-55.1% (inactive),66.3,11.2,7.3% (inactive),-2% (inactive)
CC(=O)C1=C(NC(=O)c2ccccc2F)C[C@@H]2[C@H]1C2(C)C,90% (inactive),99.2% (inactive),91.3% (inactive),1.76% (inactive),89.5,91.3,-10.7% (inactive),-3.55% (inactive)
O=C(c1cnn2c(C(F)F)cc(-c3ccccc3)nc12)N1CCN2CCCC2C1 (stereo not drawn),103% (inactive),103% (inactive),79.1% (inactive),-1.71% (inactive),80.8,79.1,-4.79% (inactive),1.82% (inactive)
CCOC(=O)C1CSc2[nH]c(=O)sc2C1c1ccccc1 (stereo not drawn),100% (inactive),117% (inactive),93.2% (inactive),-9.41% (inactive),103,93.2,0.95% (inactive),-2% (inactive)
CC(=O)c1ccc(N2CCN(C(=O)c3cc(C)on3)CC2)cc1,100% (inactive),97.7% (inactive),111% (inactive),12.4% (inactive),98.9,111,-6.99% (inactive),-3.82% (inactive)
CCOC(=O)N1CCN(C(=O)c2cn(CC)c3cc(N4CCN(C)CC4)c(F)cc3c2=O)CC1,100% (inactive),101% (inactive),104% (inactive),1.33% (inactive),103,104,-7.26% (inactive),7.74% (inactive)
CCOC(=O)CSC1=C(C#N)C(c2ccc3c(c2)OCO3)CC(=O)N1 (stereo not drawn),90% (inactive),73.1% (inactive),13.1% (active),-52.4% (inactive),65.5,13.1,-5.41% (inactive),-2.36% (inactive)
COc1ccc(/C=N/n2c(SC)nnc2-c2ccccc2)cc1C,116% (inactive),75.5% (inactive),20.7% (active),-58.1% (inactive),78.8,20.7,0.93% (inactive),9.27% (inactive)
CCC(CC)n1[nH]c(=O)c2c(C)cc(C)nc21,81% (inactive),103% (inactive),105% (inactive),14.5% (inactive),90.5,105,-5.14% (inactive),-6% (inactive)
Cc1cc2ccccc2c(=O)n1CC(=O)Nc1ccc2c(c1)OCO2,136% (inactive),86.6% (inactive),98.9% (inactive),5.25% (inactive),93.7,98.9,-2.34% (inactive),-7.05% (inactive)
CC(=O)OCC(=O)[C@H]1CC[C@H]2[C@@H]3CCC4=CC(=O)CC[C@]4(C)[C@H]3CC[C@]12C,86% (inactive),39.2% (inactive),102% (inactive),-0.2% (inactive),102,102,-0.91% (inactive),-3.5% (inactive)
CCOC(=O)c1c(C)[nH]c(C)c1C(=O)COC(=O)CNC(=O)c1ccc(OCC)cc1,96% (inactive),77.9% (inactive),88.3% (inactive),4.05% (inactive),84.2,88.3,-2.34% (inactive),-0.66% (inactive)
CCOC(=O)c1c(C(F)(F)C(F)(F)C(F)(F)C(F)(F)F)n[nH]c1C,63% (inactive),79.5% (inactive),76.8% (inactive),25.1% (inactive),51.7,76.8,-5.75% (inactive),4% (inactive)
c1ccc(-c2cc(N3CCCCC3)ncn2)cc1,105% (inactive),101% (inactive),99.7% (inactive),9.16% (inactive),90.6,99.7,-7.26% (inactive),-0.32% (inactive)
O=c1[nH]c(N2CCCCC2)nc2c1CCCC2,95% (inactive),96.2% (inactive),95.8% (inactive),5.24% (inactive),90.5,95.8,-4.05% (inactive),15.3% (inactive)
CCOC(=O)N1CCN(C(=O)CN(Cc2ccccc2)S(=O)(=O)c2ccc(OC)c(C)c2)CC1,106% (inactive),102% (inactive),94.7% (inactive),-7.75% (inactive),102,94.7,-0.13% (inactive),-3.45% (inactive)
